Molecules are shown by their SMILES.

Assay [1] has as its system human plasma prothrombin time. Put plainly: Human plasma prothrombin time. Conditions: concentration that doubled the prothrombin time in human plasma; Thromborel S. Type of assay: biochemical. The method, boiled down:
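KM-2 control plasma mixed with test compound solution and incubated 1 min at 37°C. Clotting triggered with thromboplastin (ISI=1) and time read on a coagulometer. The concentration doubling PT was estimated by regression from dose-response curves.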

In a further assay the target is human FXa (Homo sapiens, UniProt P00742). Put plainly: Factor Xa inhibition, chromogenic substrate assay. Type of assay: biochemical. The method, boiled down:
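Human FXa (0.0625 U/mL) and test compound in aqueous 5% (v/v) DMSO mixed in Tris-BSA buffer (0.2 M NaCl, 0.1 M Tris, 0.2% BSA, pH 7.4). Chromogenic substrate added to start the reaction, then 10 s stirring. OD at 405 nm followed over time against a DMSO-only reference. Inhibition = 1 − OD(inhibitor)/OD(reference). IC50 derived from the concentration dependence.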

Sequence of human FXa (P00742 235-488 limits assumed): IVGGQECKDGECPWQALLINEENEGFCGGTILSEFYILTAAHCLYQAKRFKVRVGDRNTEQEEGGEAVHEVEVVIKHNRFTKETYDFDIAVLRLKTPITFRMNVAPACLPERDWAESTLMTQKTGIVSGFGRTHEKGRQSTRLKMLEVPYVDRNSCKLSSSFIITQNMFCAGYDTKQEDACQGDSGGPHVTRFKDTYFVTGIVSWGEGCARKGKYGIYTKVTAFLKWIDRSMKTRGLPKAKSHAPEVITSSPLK
Sequence of human FXa (P00742 41-179 partner limits assumed): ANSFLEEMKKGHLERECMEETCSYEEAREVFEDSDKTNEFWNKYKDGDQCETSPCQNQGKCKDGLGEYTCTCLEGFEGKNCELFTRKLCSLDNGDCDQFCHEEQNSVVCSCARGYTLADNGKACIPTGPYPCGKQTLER

On to `CC(=N)N(C)c1ccc(C(=O)Nc2ccc(C)cc2C(=O)Nc2ccc(Cl)cc2)cc1` [Compound 304, N-(4-chlorophenyl)-2-({4-[ethanimidoyl (methyl)amino]benzoyl}amino)-5-methylbenzamide], for which the PTx2 in assay [1] is over 30 µM. Inhibition against human FXa was half-maximal at 1 ± 0.2 nM (IC50).
In the case of `CNC(=O)N(C)c1ccc(C(=O)Nc2ccc(C)cc2C(=O)Nc2ccc(C)cc2)cc1` [Compound 312, 5-methyl-2-[(4-{methyl[(methylamino)carbonyl]amino}benzoyl)amino]-N-(4-methyl-phenyl)benzamide], the PTx2 in assay [1] is 3.0 ± 0.6 µM. The IC50 on human FXa came to 0.15 ± 0.03 nM.
`CC(=N)N(C)c1ccc(C(=O)Nc2ccc(Cl)cc2C(=O)Nc2ccc(Cl)cn2)c(F)c1` [Compound 303, N-(4-chloro-2-{[(5-chloropyridin-2-yl)amino]carbonyl}phenyl)-4-[ethanimidoyl (methyl)amino]-2-fluorobenzamide] displayed a PTx2 in assay [1] of 0.09 ± 0.02 µM. The compound also gave an IC50 on human FXa of 1 ± 0.2 nM.
In assay [1], `CNC(=O)N(C)c1ccc(C(=O)Nc2ccc(C)cc2C(=O)Nc2ccc(Cl)cn2)cc1` [Compound 117, N-(5-chloropyridin-2-yl)-5-methyl-2-[(4-{methyl[(methylamino)carbonyl]amino}benzoyl)amino]benzamide] yielded a PTx2 of 2.0 ± 0.4 µM. Moreover, on human FXa, the IC50 turned out to be 0.15 ± 0.03 nM.
In the same order, the values of `COc1cc(N(C)C(C)=N)ccc1C(=O)Nc1ccc(C)cc1C(=O)Nc1ccc(Cl)cn1` [Compound 307, N-(2-{[(5-chloropyridin-2-yl)amino]carbonyl}-4-methylphenyl)-4-[ethanimidoyl(methyl)amino]-2-methoxybenzamide] are 2.0 ± 0.4 µM and 1 ± 0.2 nM.
In turn, `CNC(=O)N(C)c1ccc(C(=O)Nc2ccc(C)cc2C(=O)Nc2ccc(Cl)cc2)cc1` [Compound 311, N-(4-chlorophenyl)-5-methyl-2-[(4-{methyl [(methylamino)carbonyl]amino}benzoyl)amino]benzamide] displayed a PTx2 in assay [1] of over 30 µM. Besides, the half-maximal inhibitory concentration (IC50) against human FXa is 2 ± 0.3 nM.
In assay [1], `CC(=N)N(C)c1ccc(C(=O)Nc2ccccc2C(=O)Nc2ccc(Cl)cn2)cc1` [Compound 310, N-(5-chloropyridin-2-yl)-2-({4-[ethanimidoyl (methyl)amino]benzoyl}amino)benzamide] came in with a PTx2 of 0.50 ± 0.12 µM. This compound also yielded an IC50 against human FXa of 2 ± 0.2 nM.
For `CC(=N)N(C)c1ccc(C(=O)Nc2ccc(C)cc2C(=O)Nc2ccc(Cl)cn2)c(F)c1` [Compound 302, N-(2-{[(5-chloropyridin-2-yl)amino]carbon-yl}-4-methylphenyl)-4-[ethanimidoyl(methyl)amino]-2-fluorobenzamide], in that order: 0.09 ± 0.02 µM and 0.8 ± 0.2 nM.
Regarding `CNC(=O)N(C)c1ccc(C(=O)Nc2ccccc2C(=O)Nc2ccc(Cl)cn2)cc1` [Compound 317, N-(5-chloropyridin-2-yl)-2-[(4-{methyl[ (methylamino)carbonyl]amino}benzoyl)amino]benzamide], the PTx2 in assay [1] is 3.0 ± 0.6 µM. The compound further returned an IC50 at human FXa of 0.25 ± 0.05 nM.

The IC50 is the concentration that gives 50% inhibition. A high value points to weaker potency in that assay.

The values are drawn from PMC6142410 (Current Drug Discovery Technologies, 2018).
